SMILES strings stand for the structures. Positions of bridges follow the written chain, without caps; N, C: chain ends. Residues, ends and D or L forms follow the SMILES beside them. Where only a bound is given, the exact number is not on record here.

For test [1], the target named is Sodium channel protein type 9 subunit alpha (Homo sapiens, UniProt Q15858). As to the kind of experiment: Inhibition of human Nav1.7 expressed in HEK293 cells assessed as inward peak current by ion-works quattro patch clamp electrophysiology method. The format is cell-based. Background: The patch-clamp technique gives a direct electrical read-out from membranes.

Test [2] addresses Sodium channel protein type 5 subunit alpha (Homo sapiens, UniProt Q14524). The test is described as follows: Inhibition of human Nav1.5 expressed in HEK293 cells assessed as inward peak current by ion-works quattro patch clamp electrophysiology method. Type of test: cell-based. The method, boiled down: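 Stable HEK293 line expressing human NaV1.5, recorded by population patch clamp on the IonWorks Quattro.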

Sequence of Sodium channel protein type 9 subunit alpha (Q15858 whole entry): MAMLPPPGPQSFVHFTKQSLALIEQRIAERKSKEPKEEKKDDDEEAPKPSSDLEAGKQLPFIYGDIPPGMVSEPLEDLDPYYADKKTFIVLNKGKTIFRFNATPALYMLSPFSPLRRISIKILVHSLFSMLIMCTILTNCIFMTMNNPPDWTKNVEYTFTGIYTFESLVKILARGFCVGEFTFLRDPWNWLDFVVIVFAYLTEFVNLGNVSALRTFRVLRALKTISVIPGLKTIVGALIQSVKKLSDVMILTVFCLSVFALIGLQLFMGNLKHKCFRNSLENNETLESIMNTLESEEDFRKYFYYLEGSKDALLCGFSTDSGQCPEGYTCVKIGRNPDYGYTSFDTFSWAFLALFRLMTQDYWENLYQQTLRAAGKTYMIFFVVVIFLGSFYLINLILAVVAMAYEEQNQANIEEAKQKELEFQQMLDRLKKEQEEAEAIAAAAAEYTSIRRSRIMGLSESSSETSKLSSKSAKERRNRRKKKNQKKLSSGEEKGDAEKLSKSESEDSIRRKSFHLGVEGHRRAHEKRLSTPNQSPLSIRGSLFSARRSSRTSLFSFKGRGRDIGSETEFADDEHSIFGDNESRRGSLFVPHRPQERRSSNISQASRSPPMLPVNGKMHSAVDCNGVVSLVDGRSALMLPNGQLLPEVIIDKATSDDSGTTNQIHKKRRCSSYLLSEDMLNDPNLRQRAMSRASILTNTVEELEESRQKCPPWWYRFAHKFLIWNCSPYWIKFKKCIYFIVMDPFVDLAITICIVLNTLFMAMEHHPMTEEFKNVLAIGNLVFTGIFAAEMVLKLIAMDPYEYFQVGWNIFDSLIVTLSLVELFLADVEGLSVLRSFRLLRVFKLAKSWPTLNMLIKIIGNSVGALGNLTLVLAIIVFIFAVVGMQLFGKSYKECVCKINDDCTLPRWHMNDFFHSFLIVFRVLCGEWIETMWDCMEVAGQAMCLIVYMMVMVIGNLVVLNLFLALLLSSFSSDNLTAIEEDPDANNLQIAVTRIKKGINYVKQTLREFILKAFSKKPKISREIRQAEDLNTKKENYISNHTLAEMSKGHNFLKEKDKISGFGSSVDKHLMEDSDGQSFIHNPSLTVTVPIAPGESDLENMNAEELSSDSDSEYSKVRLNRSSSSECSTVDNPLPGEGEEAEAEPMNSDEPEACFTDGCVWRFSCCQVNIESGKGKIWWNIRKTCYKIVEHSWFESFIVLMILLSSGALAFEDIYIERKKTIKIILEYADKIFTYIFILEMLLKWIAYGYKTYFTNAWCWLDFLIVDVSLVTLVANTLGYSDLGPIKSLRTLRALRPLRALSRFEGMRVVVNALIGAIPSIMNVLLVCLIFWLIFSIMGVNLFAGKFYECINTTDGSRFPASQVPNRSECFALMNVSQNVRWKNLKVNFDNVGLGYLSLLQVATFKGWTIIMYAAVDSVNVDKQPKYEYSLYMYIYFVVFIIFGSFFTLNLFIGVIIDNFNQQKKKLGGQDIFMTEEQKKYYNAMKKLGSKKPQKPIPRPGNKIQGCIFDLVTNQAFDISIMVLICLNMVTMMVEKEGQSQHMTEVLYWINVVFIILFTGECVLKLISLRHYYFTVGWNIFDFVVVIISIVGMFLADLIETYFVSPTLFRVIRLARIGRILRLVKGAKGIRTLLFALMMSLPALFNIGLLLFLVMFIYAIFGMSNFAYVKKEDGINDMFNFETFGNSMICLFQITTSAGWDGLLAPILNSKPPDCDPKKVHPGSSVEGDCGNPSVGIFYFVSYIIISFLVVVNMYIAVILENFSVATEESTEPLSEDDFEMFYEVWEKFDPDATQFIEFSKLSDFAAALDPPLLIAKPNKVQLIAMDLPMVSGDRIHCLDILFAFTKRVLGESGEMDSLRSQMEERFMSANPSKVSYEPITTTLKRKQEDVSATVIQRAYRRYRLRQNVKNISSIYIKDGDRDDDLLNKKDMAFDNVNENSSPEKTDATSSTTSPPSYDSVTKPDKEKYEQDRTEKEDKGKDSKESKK
Sequence of Sodium channel protein type 5 subunit alpha (Q14524 whole entry): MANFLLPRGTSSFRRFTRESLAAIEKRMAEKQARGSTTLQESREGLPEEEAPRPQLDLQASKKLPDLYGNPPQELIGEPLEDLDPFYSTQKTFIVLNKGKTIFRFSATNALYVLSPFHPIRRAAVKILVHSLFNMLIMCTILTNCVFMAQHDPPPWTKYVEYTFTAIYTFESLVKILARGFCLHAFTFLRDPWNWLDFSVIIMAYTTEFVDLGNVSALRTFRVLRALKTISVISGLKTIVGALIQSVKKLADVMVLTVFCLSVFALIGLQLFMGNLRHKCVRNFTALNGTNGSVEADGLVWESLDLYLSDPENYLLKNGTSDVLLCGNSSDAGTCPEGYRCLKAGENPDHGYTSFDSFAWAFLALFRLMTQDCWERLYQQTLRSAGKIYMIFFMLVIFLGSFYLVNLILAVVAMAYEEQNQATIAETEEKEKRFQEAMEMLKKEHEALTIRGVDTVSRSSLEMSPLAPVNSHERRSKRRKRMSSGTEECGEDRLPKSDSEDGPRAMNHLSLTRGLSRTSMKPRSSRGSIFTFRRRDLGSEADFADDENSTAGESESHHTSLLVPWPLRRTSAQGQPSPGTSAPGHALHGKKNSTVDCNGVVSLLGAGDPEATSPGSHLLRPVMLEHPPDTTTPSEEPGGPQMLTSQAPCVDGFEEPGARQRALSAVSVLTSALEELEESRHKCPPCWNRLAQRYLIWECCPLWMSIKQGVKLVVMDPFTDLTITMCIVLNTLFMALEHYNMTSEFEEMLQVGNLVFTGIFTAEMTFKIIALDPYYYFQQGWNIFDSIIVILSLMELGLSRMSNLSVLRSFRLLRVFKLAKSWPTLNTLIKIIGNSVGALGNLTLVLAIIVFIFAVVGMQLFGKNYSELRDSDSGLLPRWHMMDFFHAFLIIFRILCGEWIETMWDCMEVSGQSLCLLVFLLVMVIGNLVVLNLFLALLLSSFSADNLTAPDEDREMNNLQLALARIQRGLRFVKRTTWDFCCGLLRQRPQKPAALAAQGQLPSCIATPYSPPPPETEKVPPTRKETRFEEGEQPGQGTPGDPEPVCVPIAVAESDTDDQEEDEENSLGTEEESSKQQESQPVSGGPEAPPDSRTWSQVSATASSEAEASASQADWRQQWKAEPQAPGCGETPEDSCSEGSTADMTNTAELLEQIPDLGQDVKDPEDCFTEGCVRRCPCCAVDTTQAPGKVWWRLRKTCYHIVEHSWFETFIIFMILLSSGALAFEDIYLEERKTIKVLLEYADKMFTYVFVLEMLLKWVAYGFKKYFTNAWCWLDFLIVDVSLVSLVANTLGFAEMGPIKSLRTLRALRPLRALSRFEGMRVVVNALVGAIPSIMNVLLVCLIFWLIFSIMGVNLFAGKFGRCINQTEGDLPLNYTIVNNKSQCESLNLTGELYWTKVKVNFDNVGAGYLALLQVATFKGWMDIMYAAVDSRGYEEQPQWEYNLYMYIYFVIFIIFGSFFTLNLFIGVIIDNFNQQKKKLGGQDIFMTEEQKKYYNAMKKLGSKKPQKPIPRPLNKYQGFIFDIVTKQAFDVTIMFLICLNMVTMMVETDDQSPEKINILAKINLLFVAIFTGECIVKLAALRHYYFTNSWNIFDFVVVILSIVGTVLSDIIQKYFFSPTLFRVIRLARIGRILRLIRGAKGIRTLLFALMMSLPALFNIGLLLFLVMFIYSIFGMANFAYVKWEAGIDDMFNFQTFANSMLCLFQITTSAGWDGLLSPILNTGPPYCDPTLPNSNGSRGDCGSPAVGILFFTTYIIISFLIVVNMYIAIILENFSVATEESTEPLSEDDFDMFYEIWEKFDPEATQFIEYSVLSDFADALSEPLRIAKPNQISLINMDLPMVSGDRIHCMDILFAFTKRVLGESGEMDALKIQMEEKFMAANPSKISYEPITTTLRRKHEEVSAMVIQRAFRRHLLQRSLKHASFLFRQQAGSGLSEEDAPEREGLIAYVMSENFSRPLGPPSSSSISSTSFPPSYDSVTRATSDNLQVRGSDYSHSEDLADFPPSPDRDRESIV

As for `CC[C@H](C)[C@@H]1NC(=O)[C@H]2CSSC[C@H]3NC(=O)[C@H](C(C)C)NC(=O)[C@H](CC(C)C)NC(=O)[C@H](CC(N)=O)NC(=O)[C@@H]4CCCN4C(=O)[C@H](CCCNC(=N)N)NC(=O)[C@H](CSSC[C@H](NC(=O)[C@@H](N)CC(=O)O)C(=O)N[C@@H](CC(C)C)C(=O)NCC(=O)N[C@@H](Cc4ccccc4)C(=O)N[C@@H](CCSC)C(=O)N[C@@H](CCCNC(=N)N)C(=O)N[C@@H](CCCCN)C(=O)N2)NC(=O)[C@@H](CSSC[C@@H](C(=O)N[C@@H](CCCCN)C(=O)N[C@@H](Cc2ccc(O)cc2)C(=O)N[C@H](C(=O)N[C@@H](Cc2ccccc2)C(N)=O)C(C)C)NC(=O)[C@H](Cc2c[nH]c4ccccc24)NC(=O)[C@H](C)NC(=O)[C@H](Cc2cnc[nH]2)NC(=O)[C@H]([C@@H](C)O)NC(=O)[C@H](CCCNC(=N)N)NC(=O)[C@H](CO)NC3=O)NC(=O)[C@H](CCCCN)NC(=O)[C@H](CC(=O)O)NC(=O)[C@H](CC(N)=O)NC(=O)[C@H](CC(=O)O)NC(=O)[C@@H]2CCCN2C1=O`, the IC50 (commonly the midpoint of a concentration-inhibition curve) in test [1] was 470 nM; in test [2], above 5000 nM.

For the compound `CC[C@H](C)[C@@H]1NC(=O)[C@@H]2CSSC[C@@H]3NC(=O)[C@H](C(C)C)NC(=O)[C@H](CC(C)C)NC(=O)[C@H](CCC(=O)O)NC(=O)[C@@H]4CCCN4C(=O)[C@H](CCCNC(=N)N)NC(=O)[C@H](CSSC[C@H](NC(=O)[C@@H](N)CC(=O)O)C(=O)N[C@@H](CC(C)C)C(=O)NCC(=O)N[C@@H](Cc4ccccc4)C(=O)N[C@@H](CCSC)C(=O)N[C@@H](CCCNC(=N)N)C(=O)N[C@@H](CCCCN)C(=O)N2)NC(=O)[C@H](CSSC[C@@H](C(=O)N[C@@H](CCCCN)C(=O)N[C@@H](Cc2ccc(O)cc2)C(=O)N[C@H](C(=O)N[C@@H](Cc2ccccc2)C(N)=O)C(C)C)NC(=O)[C@H](Cc2c[nH]c4ccccc24)NC(=O)[C@H](CCCCN)NC(=O)[C@H](Cc2cnc[nH]2)NC(=O)[C@H]([C@@H](C)O)NC(=O)[C@H](CCCNC(=N)N)NC(=O)[C@H](CO)NC3=O)NC(=O)[C@H](CCCCN)NC(=O)[C@H](CC(=O)O)NC(=O)[C@H](CC(N)=O)NC(=O)[C@H](CC(=O)O)NC(=O)[C@@H]2CCCN2C1=O` (H-DCLGFMRKCIPDNDKCCRPELVCSRTHKWCKYVF-NH2; disulfide 2-17, 9-23, 16-30), the 50% inhibitory concentration (IC50) in test [1] is 1400 nM; in test [2], above 5000 nM.

Regarding `CC[C@H](C)[C@@H]1NC(=O)[C@@H]2CSSC[C@@H]3NC(=O)[C@H](C(C)C)NC(=O)[C@H](CC(C)C)NC(=O)[C@H](CC(N)=O)NC(=O)[C@@H]4CCCN4C(=O)[C@H](CCCNC(=N)N)NC(=O)[C@H](CSSC[C@H](NC(=O)[C@@H](N)CC(=O)O)C(=O)N[C@@H](CC(C)C)C(=O)NCC(=O)N[C@@H](Cc4ccccc4)C(=O)N[C@@H](CCSC)C(=O)N[C@@H](CCCNC(=N)N)C(=O)N[C@@H](CCCCN)C(=O)N2)NC(=O)[C@H](CSSC[C@@H](C(=O)N[C@@H](CCCCN)C(=O)N[C@@H](Cc2ccc(O)cc2)C(=O)N[C@H](C(=O)N[C@@H](Cc2ccccc2)C(N)=O)C(C)C)NC(=O)[C@H](Cc2c[nH]c4ccccc24)NC(=O)[C@H](CCCCN)NC(=O)[C@H](Cc2cnc[nH]2)NC(=O)[C@H](CCCCN)NC(=O)[C@H](CCCNC(=N)N)NC(=O)[C@H](CO)NC3=O)NC(=O)[C@H](CCCCN)NC(=O)[C@H](CC(=O)O)NC(=O)[C@H](CC(N)=O)NC(=O)[C@H](CC(=O)O)NC(=O)[C@@H]2CCCN2C1=O` (H-DCLGFMRKCIPDNDKCCRPNLVCSRKHKWCKYVF-NH2; disulfide 2-17, 9-23, 16-30), the figures for the half-inhibitory concentration (IC50) in test [1] and in test [2] were 40 nM and above 5000 nM, respectively.

In the case of `CC[C@H](C)[C@@H]1NC(=O)[C@@H]2CSSC[C@@H]3NC(=O)[C@H](C(C)C)NC(=O)[C@H](CC(C)C)NC(=O)[C@H](CC(N)=O)NC(=O)[C@@H]4CCCN4C(=O)[C@H](CCCNC(=N)N)NC(=O)[C@H](CSSC[C@H](NC(=O)[C@@H](N)CC(=O)O)C(=O)N[C@@H](CC(C)C)C(=O)NCC(=O)N[C@@H](Cc4ccccc4)C(=O)N[C@@H](CCSC)C(=O)N[C@@H](CCCCN)C(=O)N[C@@H](CCCCN)C(=O)N2)NC(=O)[C@H](CSSC[C@@H](C(=O)N[C@@H](CCCCN)C(=O)N[C@@H](Cc2ccc(O)cc2)C(=O)N[C@H](C(=O)N[C@@H](Cc2ccccc2)C(N)=O)C(C)C)NC(=O)[C@H](Cc2c[nH]c4ccccc24)NC(=O)[C@H](CCCCN)NC(=O)[C@H](Cc2c[nH]cn2)NC(=O)[C@H]([C@@H](C)O)NC(=O)[C@H](CCCNC(=N)N)NC(=O)[C@H](CO)NC3=O)NC(=O)[C@H](CCCCN)NC(=O)[C@H](CC(=O)O)NC(=O)[C@H](CC(N)=O)NC(=O)[C@H](CC(=O)O)NC(=O)[C@@H]2CCCN2C1=O` (H-DCLGFMKKCIPDNDKCCRPNLVCSRTHKWCKYVF-NH2; disulfide 2-17, 9-23, 16-30), the IC50 in test [1] is 540 nM; in test [2] it was above 5000 nM.

As to `CC[C@H](C)[C@@H]1NC(=O)[C@@H]2CSSC[C@@H]3NC(=O)[C@H](C(C)C)NC(=O)[C@H](CC(C)C)NC(=O)[C@H](CC(N)=O)NC(=O)[C@@H]4CCCN4C(=O)[C@H](CCCNC(=N)N)NC(=O)[C@H](CSSC[C@H](NC(=O)[C@@H](N)CC(=O)O)C(=O)N[C@@H](CC(C)C)C(=O)NCC(=O)N[C@@H](Cc4ccccc4)C(=O)N[C@@H](CCSC)C(=O)N[C@@H](CCCNC(=N)N)C(=O)N[C@@H](CCCCN)C(=O)N2)NC(=O)[C@H](CSSC[C@@H](C(=O)N[C@@H](CCC(=O)O)C(=O)N[C@@H](Cc2ccc(O)cc2)C(=O)N[C@H](C(=O)N[C@@H](Cc2ccccc2)C(N)=O)C(C)C)NC(=O)[C@H](Cc2c[nH]c4ccccc24)NC(=O)[C@H](CCCCN)NC(=O)[C@H](Cc2cnc[nH]2)NC(=O)[C@H]([C@@H](C)O)NC(=O)[C@H](CCCNC(=N)N)NC(=O)[C@H](CO)NC3=O)NC(=O)[C@H](CCCCN)NC(=O)[C@H](CC(=O)O)NC(=O)[C@H](CC(N)=O)NC(=O)[C@H](CC(=O)O)NC(=O)[C@@H]2CCCN2C1=O` (H-DCLGFMRKCIPDNDKCCRPNLVCSRTHKWCEYVF-NH2; disulfide 2-17, 9-23, 16-30), the half-inhibitory concentration (IC50) in test [1] and in test [2] was above 5000 nM in each case.

As for `CC[C@H](C)[C@@H]1NC(=O)[C@@H]2CSSC[C@@H]3NC(=O)[C@H](C(C)C)NC(=O)[C@H](CC(C)C)NC(=O)[C@H](CC(N)=O)NC(=O)[C@@H]4CCCN4C(=O)[C@H](CCCNC(=N)N)NC(=O)[C@H](CSSC[C@H](NC(=O)[C@@H](N)Cc4c[nH]c5ccccc45)C(=O)N[C@@H](CC(C)C)C(=O)NCC(=O)N[C@@H](Cc4ccccc4)C(=O)N[C@@H](CCSC)C(=O)N[C@@H](CCCNC(=N)N)C(=O)N[C@@H](CCCCN)C(=O)N2)NC(=O)[C@H](CSSC[C@@H](C(=O)N[C@@H](CCCCN)C(=O)N[C@@H](Cc2ccc(O)cc2)C(=O)N[C@H](C(=O)N[C@@H](Cc2ccccc2)C(N)=O)C(C)C)NC(=O)[C@H](Cc2c[nH]c4ccccc24)NC(=O)[C@H](CCCCN)NC(=O)[C@H](Cc2cnc[nH]2)NC(=O)[C@H]([C@@H](C)O)NC(=O)[C@H](CCCNC(=N)N)NC(=O)[C@H](CO)NC3=O)NC(=O)[C@H](CCCCN)NC(=O)[C@H](CC(=O)O)NC(=O)[C@H](CC(N)=O)NC(=O)[C@H](CC(=O)O)NC(=O)[C@@H]2CCCN2C1=O` (H-WCLGFMRKCIPDNDKCCRPNLVCSRTHKWCKYVF-NH2; disulfide 2-17, 9-23, 16-30), the figures for the IC50 in test [1] and in test [2] were 70 nM and above 5000 nM, respectively.

With `CC[C@H](C)[C@@H]1NC(=O)[C@@H]2CSSC[C@@H]3NC(=O)[C@H](C(C)C)NC(=O)[C@H](CC(C)C)NC(=O)[C@H](CC(N)=O)NC(=O)[C@@H]4CCCN4C(=O)[C@H](CCCNC(=N)N)NC(=O)[C@H](CSSC[C@H](NC(=O)[C@@H](N)CC(=O)O)C(=O)N[C@@H](CC(C)C)C(=O)NCC(=O)N[C@@H](Cc4ccccc4)C(=O)N[C@@H](CCSC)C(=O)N[C@@H](CCCNC(=N)N)C(=O)N[C@@H](CCCCN)C(=O)N2)NC(=O)[C@H](CSSC[C@@H](C(=O)N[C@@H](CCCNC(=N)N)C(=O)N[C@@H](Cc2ccc(O)cc2)C(=O)N[C@H](C(=O)N[C@@H](Cc2ccccc2)C(N)=O)C(C)C)NC(=O)[C@H](Cc2c[nH]c4ccccc24)NC(=O)[C@H](CCCCN)NC(=O)[C@H](Cc2cnc[nH]2)NC(=O)[C@H]([C@@H](C)O)NC(=O)[C@H](CCCNC(=N)N)NC(=O)[C@H](CO)NC3=O)NC(=O)[C@H](CCCCN)NC(=O)[C@H](CC(=O)O)NC(=O)[C@H](CC(N)=O)NC(=O)[C@H](CC(=O)O)NC(=O)[C@@H]2CCCN2C1=O` (H-DCLGFMRKCIPDNDKCCRPNLVCSRTHKWCRYVF-NH2; disulfide 2-17, 9-23, 16-30), the concentration for half-maximal inhibition (IC50) is 950 nM in test [1] and above 5000 nM in test [2].

Regarding `CC[C@H](C)[C@@H]1NC(=O)[C@@H]2CSSC[C@@H]3NC(=O)[C@H](C(C)C)NC(=O)[C@H](CC(C)C)NC(=O)[C@H](CC(N)=O)NC(=O)[C@@H]4CCCN4C(=O)[C@H](CCCNC(=N)N)NC(=O)[C@H](CSSC[C@H](NC(=O)[C@@H](N)CC(=O)O)C(=O)N[C@@H](CC(C)C)C(=O)NCC(=O)N[C@@H](Cc4ccccc4)C(=O)N[C@@H](CCSC)C(=O)N[C@@H](CCCNC(=N)N)C(=O)N[C@@H](CCCNC(=N)N)C(=O)N2)NC(=O)[C@H](CSSC[C@@H](C(=O)N[C@@H](CCCCN)C(=O)N[C@@H](Cc2ccc(O)cc2)C(=O)N[C@H](C(=O)N[C@@H](Cc2ccccc2)C(N)=O)C(C)C)NC(=O)[C@H](Cc2c[nH]c4ccccc24)NC(=O)[C@H](CCCCN)NC(=O)[C@H](Cc2cnc[nH]2)NC(=O)[C@H]([C@@H](C)O)NC(=O)[C@H](CCCNC(=N)N)NC(=O)[C@H](CO)NC3=O)NC(=O)[C@H](CCCCN)NC(=O)[C@H](CC(=O)O)NC(=O)[C@H](CC(N)=O)NC(=O)[C@H](CC(=O)O)NC(=O)[C@@H]2CCCN2C1=O` (H-DCLGFMRRCIPDNDKCCRPNLVCSRTHKWCKYVF-NH2; disulfide 2-17, 9-23, 16-30), the half-maximal inhibitory concentration (IC50) in test [1] was 130 nM; in test [2] it was above 5000 nM.

The values above are taken from ChEMBL document CHEMBL3797186, “Single Residue Substitutions That Confer Voltage-Gated Sodium Ion Channel Subtype Selectivity in the NaV1.7 Inhibitory Peptide GpTx-1” (J Med Chem, 2016).
